Measurements as given in publication PMC8640676 (Journal of Pesticide Science, 2021).

What was measured:
[1] = molecular target: T1, protoporphyrinogen oxidase (PPO) (Mus musculus, UniProt P51175); assay: PPO-inhibition assay, mouse liver mitochondrial fraction; type: biochemical
T1 sequence (P51175 1-477): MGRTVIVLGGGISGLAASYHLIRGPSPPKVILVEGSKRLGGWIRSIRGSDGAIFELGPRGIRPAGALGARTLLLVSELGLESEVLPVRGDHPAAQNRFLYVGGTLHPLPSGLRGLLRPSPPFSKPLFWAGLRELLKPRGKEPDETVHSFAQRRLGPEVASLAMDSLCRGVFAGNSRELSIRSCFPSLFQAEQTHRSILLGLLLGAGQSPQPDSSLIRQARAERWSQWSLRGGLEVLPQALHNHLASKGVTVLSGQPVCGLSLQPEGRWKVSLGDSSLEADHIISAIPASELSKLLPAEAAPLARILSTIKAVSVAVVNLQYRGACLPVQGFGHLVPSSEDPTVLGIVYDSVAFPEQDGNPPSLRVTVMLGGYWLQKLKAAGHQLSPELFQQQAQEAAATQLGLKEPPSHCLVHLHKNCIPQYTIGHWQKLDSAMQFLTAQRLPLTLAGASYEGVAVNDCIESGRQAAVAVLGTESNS
Summary of the method: (§1)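 Liver mitochondria came from pooled SD rats and humans, or were freshly kit-isolated from Crl:CD1 mice and TOYO beagles. They were used at 0.2 mg protein/mL in 100 mM Tris-HCl pH 7.5 with 0.1% Triton-X, 1 mM EDTA and 40 mM ascorbate, preincubated 10 min at 37°C, then given 0.5 µM protoporphyrinogen IX. PPIX fluorescence (ex 410/em 630 nm) was read for 60 min at 37°C. Heat-killed mitochondria gave the background, and IC50 came from 4-parameter fits over 3 runs.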

[2] = Toxicokinetics in plasma, dog 90-day study; type: in vivo; settings: for Cmax: beagle, dog, plasma, po
[3] = tested on: cryopreserved primary hepatocytes of SD rats; assay: Hepatocyte uptake assay; type: in vitro ADME, rat; settings: rats vs humans
[4] = In vitro metabolism study in liver microsomes; type: in vitro ADME; settings: mouse liver microsomes, [14C]epyrifenacil 10 µM
[5] = Toxicokinetics in plasma, mouse 90-day study; type: in vivo; settings: mouse, plasma, po
[6] = In vitro metabolism study in liver microsomes; type: in vitro ADME; settings: rat liver microsomes, [14C]epyrifenacil 10 µM
[7] = Toxicokinetics in plasma, rat 90-day study; type: in vivo; settings: for AUC(0-t) / Cmax: rat, plasma, po
[8] = In vitro metabolism study in liver microsomes; type: in vitro ADME; settings: human liver microsomes, [14C]epyrifenacil 10 µM
[9] = molecular target: T2, protoporphyrinogen oxidase (PPO) (Homo sapiens, UniProt P50336); assay: PPO-inhibition assay, human liver mitochondrial fraction; type: biochemical
T2 sequence (P50336 1-477): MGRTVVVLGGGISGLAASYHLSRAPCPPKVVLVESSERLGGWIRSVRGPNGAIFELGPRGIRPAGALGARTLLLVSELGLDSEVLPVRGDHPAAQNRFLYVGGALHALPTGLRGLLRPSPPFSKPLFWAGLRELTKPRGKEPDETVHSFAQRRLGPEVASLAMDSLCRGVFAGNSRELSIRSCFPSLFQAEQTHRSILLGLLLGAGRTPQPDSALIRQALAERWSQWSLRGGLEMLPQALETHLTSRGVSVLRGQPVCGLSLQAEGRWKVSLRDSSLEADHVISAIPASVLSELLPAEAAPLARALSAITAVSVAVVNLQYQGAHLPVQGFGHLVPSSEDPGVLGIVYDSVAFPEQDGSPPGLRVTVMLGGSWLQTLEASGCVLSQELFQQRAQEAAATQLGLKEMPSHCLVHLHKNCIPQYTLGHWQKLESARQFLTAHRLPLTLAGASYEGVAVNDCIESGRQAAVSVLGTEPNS
Summary of the method: as §1

[10] = tested on: cryopreserved primary hepatocytes of humans; assay: Hepatocyte uptake assay; type: in vitro ADME; settings: human hepatocytes (both genders), 5 µM, 37°C minus 4°C
[11] = molecular target: T3, protoporphyrinogen oxidase (PPO) (Rattus norvegicus, UniProt D3ZVN7); assay: PPO-inhibition assay, rat liver mitochondrial fraction; type: biochemical
T3 sequence (D3ZVN7 1-488): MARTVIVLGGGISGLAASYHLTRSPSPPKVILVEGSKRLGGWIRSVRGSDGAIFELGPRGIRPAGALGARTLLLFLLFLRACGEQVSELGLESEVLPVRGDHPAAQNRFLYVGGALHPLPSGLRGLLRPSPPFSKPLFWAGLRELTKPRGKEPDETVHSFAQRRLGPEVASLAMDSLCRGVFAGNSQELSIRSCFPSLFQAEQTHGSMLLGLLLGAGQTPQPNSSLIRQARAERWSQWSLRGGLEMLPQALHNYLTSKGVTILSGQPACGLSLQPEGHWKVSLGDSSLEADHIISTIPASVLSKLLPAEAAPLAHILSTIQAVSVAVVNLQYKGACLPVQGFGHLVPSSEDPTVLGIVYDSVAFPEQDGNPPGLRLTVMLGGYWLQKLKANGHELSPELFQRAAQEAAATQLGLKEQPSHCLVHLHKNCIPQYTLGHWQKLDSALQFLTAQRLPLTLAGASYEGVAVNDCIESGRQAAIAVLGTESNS
Summary of the method: as §1

[12] = molecular target: T4, protoporphyrinogen oxidase (PPO) (Canis lupus familiaris, UniProt A0A8I3Q7Z3); assay: PPO-inhibition assay, dog liver mitochondrial fraction; type: biochemical
T4 sequence (A0A8I3Q7Z3 1-480): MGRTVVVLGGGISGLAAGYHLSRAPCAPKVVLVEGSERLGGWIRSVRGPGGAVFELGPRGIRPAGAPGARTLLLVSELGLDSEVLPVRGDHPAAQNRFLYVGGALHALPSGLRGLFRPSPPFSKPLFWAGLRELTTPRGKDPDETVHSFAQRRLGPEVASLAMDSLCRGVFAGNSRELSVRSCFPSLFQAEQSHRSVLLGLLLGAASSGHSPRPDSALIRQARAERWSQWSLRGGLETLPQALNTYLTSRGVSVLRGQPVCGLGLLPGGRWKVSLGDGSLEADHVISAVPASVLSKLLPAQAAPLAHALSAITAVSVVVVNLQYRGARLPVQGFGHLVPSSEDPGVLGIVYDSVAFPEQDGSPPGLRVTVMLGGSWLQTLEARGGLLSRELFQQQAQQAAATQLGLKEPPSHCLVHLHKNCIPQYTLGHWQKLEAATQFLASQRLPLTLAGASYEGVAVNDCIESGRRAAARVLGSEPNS
Summary of the method: as §1

[13] = female, Crl:CD1(ICR), 4.1 mg/kg bw/day
[14] = female, Crl:CD(SD), 19 mg/kg bw/day
[15] = male, Crl:CD(SD), 3 mg/kg bw/day

For `Cn1c(C(F)(F)F)cc(=O)n(-c2cc(Oc3cccnc3OCC(=O)O)c(Cl)cc2F)c1=O` [S-3100-CA, (3-{2-chloro-4-fluoro-5-[1,2,3,6-tetrahydro-3-methyl-2,6-dioxo-4-(trifluoromethyl)pyrimidin-1-yl]phenoxy}pyridin-2-yloxy)acetic acid], the IC50 [1] was 0.9 ± 0.3 nM, the “AUC0–24 of S-3100-CA at NOAEL, fold change vs. corresponding mouse value” ([2]; female dogs vs female mice) was 23 fold and the “Cmax of S-3100-CA at NOAEL, fold change vs. corresponding mouse value” (from here on “Cmax … fold change vs. corresponding mouse value”) ([2]; female dogs vs female mice) was 42 fold. The Cmax ([2]; female, 300 mg/kg bw/day) was 5650 ng/mL, the Cmax ([2]; female, 300 mg/kg/day) was 5650 ng/mL and the “Cmax … fold change vs. corresponding mouse value” ([2]; male dogs vs male mice) was 74 fold. The Cmax ([2]; male, 100 mg/kg bw/day) was 947 ng/mL, the Cmax ([2]; male, 100 mg/kg/day) was 947 ng/mL and the “Hepatocyte uptake, times greater in rats than in humans” value [3] was 2 times. The “S-3100-CA detected as major metabolite, share of the applied radioactivity” value (“S-3100-CA detected as major metabolite” for short) [4] was “no less than 80%”, the AUC(0-t) [5, 13] was 2240 ng·h/mL and the Cmax [5, 13] was 135 ng/mL. For the same compound, the AUC(0-t) ([5]; female, 5 ppm in diet) was 403 ng·h/mL, the Cmax ([5]; female, 5 ppm in diet) was 22.7 ng/mL and the AUC(0-t) ([5]; female, 25 ppm in diet) was 2240 ng·h/mL. For the same compound, the Cmax ([5]; female, 25 ppm in diet) was 135 ng/mL, the AUC(0-t) ([5]; female, 100 ppm in diet) was 14800 ng·h/mL and the Cmax ([5]; female, 100 ppm in diet) was 860 ng/mL. It also gave a Cmax ([5]; male, Crl:CD1(ICR), 0.7 mg/kg bw/day) of 12.8 ng/mL, a Cmax ([5]; male, 5 ppm in diet) of 12.8 ng/mL and an AUC(0-t) ([5]; male, 25 ppm in diet) of 4580 ng·h/mL. The Cmax ([5]; male, 25 ppm in diet) was 64.9 ng/mL, the AUC(0-t) ([5]; male, 100 ppm in diet) was 10100 ng·h/mL and the Cmax ([5]; male, 100 ppm in diet) was 550 ng/mL. For the same compound, the “S-3100-CA detected as major metabolite” value [6] was “no less than 80%”, the “AUC0–24 of S-3100-CA at NOAEL, fold change vs. corresponding mouse value” ([7]; female rats vs female mice) was 2.2 fold and the “Cmax … fold change vs. corresponding mouse value” ([7]; female rats vs female mice) was 2.0 fold. For the same compound, the AUC(0-t) [7, 14] was 5020 ng·h/mL, the Cmax [7, 14] was 266 ng/mL and the AUC(0-t) ([7]; female, Crl:CD(SD), 50 ppm) was 879 ng·h/mL. For the same compound, the Cmax ([7]; female, 50 ppm in diet) was 46.5 ng/mL, the AUC(0-t) ([7]; female, 300 ppm in diet) was 5020 ng·h/mL and the Cmax ([7]; female, 300 ppm in diet) was 266 ng/mL. The AUC(0-t) ([7]; female, 800 ppm in diet) was 13200 ng·h/mL, the Cmax ([7]; female, 800 ppm in diet) was 756 ng/mL and the “Cmax … fold change vs. corresponding mouse value” ([7]; male rats vs male mice) was 1.6 fold. The AUC(0-t) [7, 15] was 467 ng·h/mL, the Cmax [7, 15] was 20.7 ng/mL and the AUC(0-t) ([7]; male, Crl:CD(SD), 50 ppm) was 467 ng·h/mL. For the same compound, the Cmax ([7]; male, Crl:CD(SD), 50 ppm) was 20.7 ng/mL, the AUC(0-t) ([7]; male, 300 ppm in diet) was 4010 ng·h/mL and the Cmax ([7]; male, 300 ppm in diet) was 248 ng/mL. The “S-3100-CA detected as major metabolite” value [8] was “no less than 80%”, the IC50 [9] was 12.5 ± 2.08 nM and the “Active uptake rate into hepatocytes” value [10] was 3.83 µL/10^6 cells/min. For the same compound, the IC50 [11] was 1.5 ± 0.36 nM and the IC50 [12] was 11.1 ± 3.12 nM.
